In brackets after ≈: the same amount, converted by molar mass.
Columns and labels:
[1] = system: Enterovirus; test: Antiviral activity against rhinovirus 10 using plaque-inhibition assay; format: functional; details: read-out: ED50 (the source's name)
In short: (§1)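 Plaque reduction: confluent monolayers were infected with 100-200 PFU. Hela (Ohio) cells were used for rhinoviruses 10 and 1A and coxsackieviruses B4 and A9, CV-1 for poliovirus type 1 Mahoney, and LLC-MK2 for enterovirus 70. Cells were overlaid with 2.0% agar in MEM plus 4% FBS containing serial compound concentrations. Incubation was 37 °C for polio/coxsackie and 33 °C for rhino/enterovirus, with a neutral red (0.004%) second overlay. ED50 was taken from the dose-response curve.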

[2] = system: CV-1; test: Chemotherapeutic index in CV-1 cells (chemotherapeutic index=50% cytotoxic dose/50% effective dose).; format: functional, Cercopithecidae
In short: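 Index = 50% cytotoxic dose / 50% plaque-inhibition dose. For cytotoxicity, 200 cells/mL in suspension were mixed with 10% FBS MEM carrying serial compound dilutions and incubated 7 days at 37 °C under 5% CO2. Colonies were stained with 1% crystal violet and counted, and the 50% cytotoxic dose was read from the dose-response curve.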

[3] = system: Poliovirus 1; test: microbe, parasite or virus in culture; format: functional; details: Enterovirus C; read-out: ED50 (the source's name)
[4] = system: Enterovirus; test: Antiviral activity against rhinovirus 1A using plaque-inhibition assay; format: functional; details: read-out: ED50 (the source's name); in short: as §1

SMILES | EC50 [1] [µg/mL] | Chemotherapeutic index [2] | EC50 [3] [µg/mL] | EC50 [4] [µg/mL]
COCc1ccc(/C(=N\O)c2cccc(NS(=O)(=O)N(C)C)c2)cc1 | 0.36 (≈ 0.991 µM) | 28 | 0.25 (≈ 0.688 µM) | 
CC(C)S(=O)(=O)Nc1cccc(C(=O)Nc2ccccc2N)c1 |  |  | > 50 | 
O=C(Nc1ccccc1)c1cccc(NS(=O)(=O)c2ccccc2)c1 |  |  | 17 (≈ 48.2 µM) | 
CSc1ccc(/C(=N\O)c2cccc(NS(=O)(=O)N(C)C)c2)cc1 | 0.26 (≈ 0.711 µM) | 9 | 0.32 (≈ 0.876 µM) | 
Cc1ccc(/C(=N\O)c2cccc(NS(=O)(=O)N(C)C)c2)cc1 | 0.41 (≈ 1.23 µM) | 86 | 0.44 (≈ 1.32 µM) | 
CS(=O)(=O)Nc1cccc(C(=O)Nc2ccccc2)c1 |  |  | > 50 | 
CCCCc1ccc(NC(=O)c2ccc(NS(=O)(=O)C(C)C)cc2)cc1 |  |  | 0.16 (≈ 0.427 µM) | 
CC(C)S(=O)(=O)Nc1cccc(C(=O)Nc2ccccc2)c1 |  |  | 7 (≈ 22 µM) | 
COc1cccc(/C(=N\O)c2cccc(NS(=O)(=O)N(C)C)c2)c1 | 0.41 (≈ 1.17 µM) | 74 | 0.34 (≈ 0.973 µM) | 
CC(C)S(=O)(=O)Nc1cccc(C(=O)Nc2cccc(CO)c2)c1 |  |  | > 50 | 
COc1ccc(/C(=N\O)c2cccc(NS(=O)(=O)N(C)C)c2)cc1OC |  |  | 0.55 (≈ 1.45 µM) | 
CN(C)S(=O)(=O)Nc1cccc(/C(=N/O)c2ccc(Cl)cc2)c1 | 0.53 (≈ 1.5 µM) | 26 | 0.46 (≈ 1.3 µM) | 
CN(C)S(=O)(=O)Nc1ccc(Cl)c(C(=O)Nc2ccc(Cl)cc2)c1 |  |  | > 50 | 
CC(C)S(=O)(=O)Nc1cccc(C(=O)NC(C)(C)C)c1 |  |  | > 50 | 
CC(C)S(=O)(=O)Nc1cccc(C(=O)Nc2ccc(F)cc2)c1 |  |  | 4.2 (≈ 12.5 µM) | 
CN(C)S(=O)(=O)Nc1cccc(NC(=O)c2ccccc2)c1 |  |  | 20 (≈ 62.6 µM) | 
CN(C)S(=O)(=O)Nc1cccc(/C(=N/O)c2ccc(CO)cc2)c1 | 0.37 (≈ 1.06 µM) | 55 | 0.4 (≈ 1.14 µM) | 
CC(C)S(=O)(=O)Nc1cccc(C(=O)Nc2ccc(Cl)cc2)c1 |  |  | 1.2 (≈ 3.4 µM) | 
Cc1ccc(NC(=O)c2ccc(NS(=O)(=O)N(C)C)cc2)cc1 |  | 370 | 0.54 (≈ 1.62 µM) | 0.38 (≈ 1.14 µM)
COC(=O)c1cccc(NC(=O)c2ccc(NS(=O)(=O)N(C)C)cc2)c1 |  |  | 1.2 (≈ 3.18 µM) | 
CN(C)S(=O)(=O)Nc1ccc(C(=O)Nc2ccc(I)cc2)cc1 |  | 5 | 0.3 (≈ 0.674 µM) | 0.3 (≈ 0.674 µM)
CC(C)S(=O)(=O)Nc1cccc(C(=O)NCc2ccco2)c1 |  |  | > 50 | 
CCc1ccc(NC(=O)c2ccc(NS(=O)(=O)N(C)C)cc2)cc1 |  | 10 | 0.36 (≈ 1.04 µM) | 0.2 (≈ 0.576 µM)
CC(C)S(=O)(=O)Nc1cccc(C(=O)Nc2ccc(Br)cc2)c1 |  |  | 0.7 (≈ 1.76 µM) | 

SMILES | EC50 [1] [µg/mL] | Chemotherapeutic index [2] | EC50 [3] [µg/mL] | EC50 [4] [µg/mL]
CCCCc1ccc(NC(=O)c2cccc(NS(=O)(=O)C(C)C)c2)cc1 |  |  | 0.42 (≈ 1.12 µM) | 
CN(C)S(=O)(=O)Nc1cccc(/C(=N/O)c2cccc(CO)c2)c1 | 1.6 (≈ 4.58 µM) | 20 | 0.5 (≈ 1.43 µM) | 
Cc1cccc(NC(=O)c2ccc(NS(=O)(=O)N(C)C)cc2)c1 |  |  | 2.3 (≈ 6.9 µM) | 
CCOc1ccc(/C(=N\O)c2cccc(NS(=O)(=O)N(C)C)c2)cc1 |  |  | 5.5 (≈ 15.1 µM) | 
COc1ccc(NC(=O)c2cccc(NS(=O)(=O)N(C)C)c2)cc1 |  |  | 4 (≈ 11.4 µM) | 
COc1ccc(/C(=N\O)c2cccc(NS(=O)(=O)N3CCCC3)c2)cc1 |  |  | 1.1 (≈ 2.93 µM) | 
COCc1ccc(/C(=N\O)c2cccc(NS(=O)(=O)C(C)C)c2)cc1 | 0.98 (≈ 2.7 µM) | 68 | 0.22 (≈ 0.607 µM) | 
CN(C)S(=O)(=O)Nc1cccc(C(=O)Nc2ccc(Br)cc2)c1 |  |  | 1.7 (≈ 4.27 µM) | 
CC(C)S(=O)(=O)n1c(N)nc2ccc(/C(=N/O)c3ccccc3)cc21 [ENVIROXIME] | 0.024 (≈ 0.067 µM) |  | 0.032 (≈ 0.0893 µM) | 
CN(C)S(=O)(=O)Nc1cccc(C(=O)Nc2ccccn2)c1 |  |  | 44 (≈ 137 µM) | 
CCCOc1ccc(NC(=O)c2ccc(NS(=O)(=O)N(C)C)cc2)cc1 |  |  | 0.7 (≈ 1.85 µM) | 
CC(C)S(=O)(=O)Nc1cccc(C(=O)Nc2nccs2)c1 |  |  | 25 (≈ 76.8 µM) | 
COc1ccc(/C(=N/O)c2cccc(NS(=O)(=O)N(C)C)c2)cc1 | 5.4 (≈ 15.5 µM) | 3.4 | 7.6 (≈ 21.8 µM) | 
CN(C)S(=O)(=O)Nc1cccc(C(=O)NC2CCCCC2)c1 |  |  | 28 (≈ 86 µM) | 
CC(C)S(=O)(=O)Nc1cccc(/C(=N/O)c2ccc(CO)cc2)c1 | 0.39 (≈ 1.12 µM) |  |  | 
CC(C)S(=O)(=O)Nc1cccc(C(=O)Nc2ccccc2C(F)(F)F)c1 |  |  | 0.6 (≈ 1.55 µM) | 
CC(C)S(=O)(=O)Nc1ccc(C(=O)Nc2ccc(C(F)(F)F)cc2)cc1 |  |  | 0.25 (≈ 0.647 µM) | 
CN(C)S(=O)(=O)Nc1cccc(C(=O)Nc2ccccc2)c1 |  |  | 4 (≈ 12.5 µM) | 
CC(C)S(=O)(=O)Nc1cccc(C(=O)NCc2ccccc2)c1 |  |  | > 50 | 
Cc1ccc(NS(=O)(=O)C(C)C)cc1C(=O)Nc1ccc(Cl)cc1 |  |  | 12 (≈ 32.7 µM) | 
CN(C)S(=O)(=O)Nc1ccc(C(=O)Nc2ccccc2Cl)cc1 |  |  | 6.2 (≈ 17.5 µM) | 
COC(=O)c1ccc(NC(=O)c2cccc(NS(=O)(=O)C(C)C)c2)cc1 |  |  | 4 (≈ 10.6 µM) | 
CN(C(=O)c1ccc(NS(=O)(=O)N(C)C)cc1)c1ccc(Cl)cc1 |  |  | > 25 | 
CN(C)S(=O)(=O)Nc1ccc(C(=O)Nc2ccc(C(C)(C)C)cc2)cc1 |  |  | 0.12 (≈ 0.32 µM) | 

SMILES | EC50 [1] [µg/mL] | Chemotherapeutic index [2] | EC50 [3] [µg/mL] | EC50 [4] [µg/mL]
CC(=O)c1ccccc1NC(=O)c1cccc(NS(=O)(=O)C(C)C)c1 |  |  | 5 (≈ 13.9 µM) | 
CN(C)S(=O)(=O)Nc1cc(C(=O)Nc2ccccc2)ccc1Cl |  |  | 10 (≈ 28.3 µM) | 
CC(C)S(=O)(=O)Nc1cccc(C(=O)Nc2cccc(Cl)c2)c1 |  |  | 1.5 (≈ 4.25 µM) | 
CN(C)S(=O)(=O)Nc1cccc(/C(=N/O)c2ccccc2)c1 | 0.54 (≈ 1.69 µM) | 24 | 0.79 (≈ 2.47 µM) | 
CC(C)S(=O)(=O)Nc1cccc(C(=O)Nc2cccc([N+](=O)[O-])c2)c1 |  |  | > 25 | 
O=C(Nc1ccccc1)c1cccc(NS(=O)(=O)N2CCCCC2)c1 |  |  | 11 (≈ 30.6 µM) | 
CN(C)S(=O)(=O)Nc1ccc(C(=O)Nc2cccc(Cl)c2)cc1 |  |  | 1.6 (≈ 4.52 µM) | 
O=C(Nc1ccccc1)c1cccc(NS(=O)(=O)N2CCCC2)c1 |  |  | 6.4 (≈ 18.5 µM) | 
CN(C)S(=O)(=O)Nc1ccc(C(=O)Nc2ccccc2)cc1 |  |  | 3 (≈ 9.39 µM) | 
CN(C)S(=O)(=O)Nc1cccc(/C(=N/O)c2ccc3c(c2)OCO3)c1 |  |  | 3.4 (≈ 9.36 µM) | 
CC(C)S(=O)(=O)n1c(N)nc2ccc(/C(=N\O)c3ccccc3)cc21 [ZINVIROXIME] | 0.24 (≈ 0.67 µM) | 61 | 0.14 (≈ 0.391 µM) | 
CN(C)S(=O)(=O)Nc1ccccc1C(=O)Nc1ccccc1 |  |  | 25 (≈ 78.3 µM) | 
CC(C)S(=O)(=O)Nc1cccc(C(=O)NC(c2ccccc2)c2ccccc2)c1 |  |  | > 50 | 
COc1ccc(/C(=N\O)c2cccc(NS(=O)(=O)C(C)C)c2)cc1 | 0.62 (≈ 1.78 µM) | 32 | 0.36 (≈ 1.03 µM) | 
CC(C)S(=O)(=O)Nc1cccc(C(=O)Nc2cccc(O)c2)c1 |  |  | 25 (≈ 74.8 µM) | 
CC(C)S(=O)(=O)Nc1cccc(C(=O)Nc2ccc(Cl)c(Cl)c2)c1 |  |  | > 25 | 
COc1ccc(/C(=N\O)c2cccc(NS(=O)(=O)N(C)C)c2)c(OC)c1 | 0.89 (≈ 2.35 µM) | 28 | 1 (≈ 2.64 µM) | 
CN(C)S(=O)(=O)Nc1cccc(C(=O)Nc2ccc(C(F)(F)F)cc2)c1 |  |  | 0.46 (≈ 1.19 µM) | 
CN(C)S(=O)(=O)Nc1cccc(C(=O)Nc2cccc(Cl)c2)c1 |  |  | 1.5 (≈ 4.24 µM) | 
COc1ccc(/C(=N/O)c2cccc(NS(=O)(=O)N(C)C)c2)c(OC)c1 | 4 (≈ 10.5 µM) | 1.8 | 19.5 (≈ 51.4 µM) | 
CN(C)S(=O)(=O)Nc1cccc(C(=O)Nc2ccc(C#N)cc2)c1 |  |  | 5 (≈ 14.5 µM) | 
CN(C)S(=O)(=O)Nc1ccc(C(=O)Nc2cccc(Br)c2)cc1 |  |  | 5 (≈ 12.6 µM) | 

Reference: ChEMBL document CHEMBL1123419, “Synthesis and antiviral activity of sulfonamidobenzophenone oximes and sulfonamidobenzamides” (1986)
